The record followed here is ChEMBL document CHEMBL3351782, “Synthesis and biological evaluation of glaucocalyxin A derivatives as potential anticancer agents” (Eur J Med Chem, 2014).

The structures appear in SMILES notation.

Type in all cases: functional, cell-based
The subject of one assay is A549. The experiment in a line: Antiproliferative activity against human A549 cells after 48 hrs by MTT assay. As to conditions: A549, 48 h. An outline of the steps: (§1)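 Cells were seeded at 3 × 10^3 per well and exposed 24 h later, while growing exponentially, to compounds at final concentrations of 1.25 to 40 for 48 h. MTT (5 mg/mL in PBS) was then added for 6 h. The medium was aspirated, the formazan dissolved in DMSO and absorbance read at 570 nm. Survival is relative to untreated cells; IC50 comes from triplicate wells in at least three independent experiments.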

A further assay deals with B16. In words: Antiproliferative activity against mouse B16 cells after 48 hrs by MTT assay. As to conditions: B16, 48 h. The essentials:
as §1
(Formazan colour is commonly taken as a measure of viable cells.)

Assay [1] is described as follows: Antiproliferative activity against human HL60 cells after 48 hrs by MTT assay. As to conditions: HL-60, 48 h. The essentials:
as §1

A short description of assay [2]: Antiproliferative activity against human SGC7901 cells after 48 hrs by MTT assay. Particulars: SGC-7901, 48 h. The essentials: as §1
A short description of assay [3]: Antiproliferative activity against human SMMC7721 cells after 48 hrs by MTT assay. Particulars: SMMC-7721, 48 h. An outline of the steps:
as §1

Another assay deals with KB. In words: Antiproliferative activity against human KB cells after 48 hrs by MTT assay. An outline of the steps: as §1

Take `CC1(C)C(=O)CC[C@]2(C)[C@@H]1C[C@@H](O)[C@]13C(=O)C(CNc4ccc(F)cc4)[C@H](CC[C@@H]21)[C@H]3O` (stereo partly specified): the 50% inhibitory concentration (IC50) (commonly the concentration needed to halve the response being measured) was found to be 22.7 µM in the assay on A549; 12.9 µM with B16; 17.8 µM in assay [1]; 34.2 µM in assay [2]; 19.8 µM in assay [3]; 12.3 µM in the assay with KB.
As to `Cc1ccccc1NCC1C(=O)[C@@]23[C@H](O)C[C@@H]4C(C)(C)C(=O)CC[C@@]4(C)[C@@H]2CC[C@@H]1[C@H]3O` (stereo partly specified), the IC50 in the assay on A549 was 24.7 µM; in the assay on B16, 19.2 µM; in assay [1], 18.1 µM; in assay [2] it was 38.4 µM; in assay [3], 22.2 µM; in the assay on KB it was 23.4 µM.
Regarding `COc1ccc(NCC2C(=O)[C@@]34[C@H](O)C[C@@H]5C(C)(C)C(=O)CC[C@@]5(C)[C@@H]3CC[C@@H]2[C@H]4O)cc1` (stereo partly specified), the half-inhibitory concentration (IC50) with A549 worked out at 13.6 µM; in the assay on B16 it was 12.1 µM; in assay [1], 5.7 µM; in assay [2] it was 22.4 µM; in assay [3], 18 µM; in the assay with KB it was 6.41 µM.
Take `CC1(C)C(=O)CC[C@]2(C)[C@@H]1C[C@@H](O)[C@]13C(=O)C(CNc4cccc(C#N)c4)[C@H](CC[C@@H]21)[C@H]3O` (stereo partly specified): the 50% inhibitory concentration (IC50) in the assay with A549 is 21.3 µM; in the assay with B16 it was 18.2 µM; in assay [1], 23.2 µM; in assay [2] it was 24.4 µM; in assay [3] it was 19.1 µM; in the assay with KB, 8.08 µM.
`CC1(C)C(=O)CC[C@]2(C)[C@@H]1C[C@@H](O)[C@]13C(=O)C(CNc4ccc(Cl)cc4)[C@H](CC[C@@H]21)[C@H]3O` (stereo partly specified): the IC50 was determined as 15.8 µM in the assay on A549; 9.4 µM with B16; 14.1 µM in assay [1]; 21.2 µM in assay [2]; 14.1 µM in assay [3]; 6.54 µM in the assay with KB.
On to `O=c1[nH]cc(F)c(=O)[nH]1` [FLUOROURACIL], for which the half-maximal inhibitory concentration (IC50) came to 51.6 µM in the assay on A549; 17.9 µM with B16; 27 µM in assay [1]; 59.9 µM in assay [2]; 67.7 µM in assay [3]; 53.5 µM with KB.
As to `CC1(C)C(=O)CC[C@]2(C)[C@@H]1C[C@@H](O)[C@]13C(=O)C(CNc4ccccc4Br)[C@H](CC[C@@H]21)[C@H]3O` (stereo partly specified), the IC50 is 32.6 µM in the assay on A549; 15.2 µM in the assay on B16; 12.5 µM in assay [1]; 33.5 µM in assay [2]; 28.4 µM in assay [3]; 13.9 µM in the assay with KB.
`CC1(C)C(=O)CC[C@]2(C)[C@@H]1C[C@@H](O)[C@]13C(=O)C(CNc4ccc(S(=O)(=O)c5ccccc5)cc4)[C@H](CC[C@@H]21)[C@H]3O` (stereo partly specified): the half-inhibitory concentration (IC50) in the assay with A549 came to 13.7 µM; with B16 it was 10.5 µM; in assay [1] it was 15.3 µM; in assay [2], 15.5 µM; in assay [3], 14.1 µM; in the assay with KB it was 5.64 µM.
For the molecule `CC1(C)C(=O)CC[C@]2(C)[C@@H]1C[C@@H](O)[C@]13C(=O)C(CNc4ccccc4Cl)[C@H](CC[C@@H]21)[C@H]3O` (stereo partly specified), the IC50 in the assay with A549 was 21.6 µM; with B16, 16.7 µM; in assay [1] it was 23 µM; in assay [2], 28.6 µM; in assay [3] it was 32.3 µM; with KB, 11 µM.
On to `CC(=O)c1ccc(NCC2C(=O)[C@@]34[C@H](O)C[C@@H]5C(C)(C)C(=O)CC[C@@]5(C)[C@@H]3CC[C@@H]2[C@H]4O)cc1` (stereo partly specified), for which the IC50 came out at 21.8 µM in the assay with A549; 18.3 µM in the assay on B16; 11.7 µM in assay [1]; 31.9 µM in assay [2]; 26.1 µM in assay [3]; 12.6 µM in the assay on KB.
As for `CC1(C)C(=O)CC[C@]2(C)[C@@H]1C[C@@H](O)[C@]13C(=O)C(CNc4ccccc4F)[C@H](CC[C@@H]21)[C@H]3O` (stereo partly specified), the half-maximal inhibitory concentration (IC50) was 20.6 µM in the assay with A549; 9.59 µM in the assay on B16; 15.6 µM in assay [1]; 24.3 µM in assay [2]; 14.5 µM in assay [3]; 11.2 µM in the assay on KB.
